Results reported in ChEMBL document CHEMBL3992541, “Combined treatment with zingerone and its novel derivative synergistically inhibits TGF-β1 induced epithelial-mesenchymal transition, migration and invasion of human hepatocellular carcinoma cells” (2017).
Activity calls are given as the source filed them.

Columns and labels:
[1] = tested on: SNU-182; test: Growth inhibition of human SNU182 cells at <50 uM in presence of (E)-1-(9-Ethyl-9H-carbazol-3-yl)-5-(4-hydroxy-3-methoxyphenyl)pent-1-en-3-one after 48 hrs by CCK8 assay; assay type: functional, cell-based
[2] = tested on: SNU-182; test: Inhibition of TGFbeta1-induced epithelial-mesenchymal transition in human SNU182 cells assessed as reduction in downregulation of E-cadherin expression at 40 uM preincubated for 2 hrs followed by TGFbeta1 addition measured after 48 hrs by Western blot method; assay type: functional, cell-based
How it was run: (§1)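 SNU182 cells pretreated 2 h with single agents (12.5 or 40 µM) or the mixture (20 and 40 µM), then stimulated with TGF-β1 5 ng/ml for 48 h. E-cadherin and Snail protein detected by Western blot, with GAPDH as loading control.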

[3] = tested on: SNU-182; test: Inhibition of TGFbeta1-induced epithelial-mesenchymal transition in human SNU182 cells assessed as reduction in upregulation of Snail expression at 40 uM preincubated for 2 hrs followed by TGFbeta1 addition measured after 48 hrs by Western blot method; assay type: functional, cell-based; how it was run: as §1
[4] = tested on: SNU-182; test: Inhibition of TGFbeta1-induced epithelial-mesenchymal transition in human SNU182 cells assessed as reduction in downregulation of E-cadherin expression preincubated for 2 hrs followed by TGFbeta1 addition measured after 48 hrs in presence of (E)-1-(9-Ethyl-9H-carbazol-3-yl)-5-(4-hydroxy-3-methoxyphenyl)pent-1-en-3-one by Western blot method; assay type: functional, cell-based; how it was run: as §1
[5] = tested on: SNU-182; test: Inhibition of TGFbeta1-induced invasion in human SNU182 cells at 40 uM measured after 48 hrs in presence of (E)-1-(9-Ethyl-9H-carbazol-3-yl)-5-(4-hydroxy-3-methoxyphenyl)pent-1-en-3-one by microscopic method; assay type: functional, cell-based
How it was run: (§2)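 Matrigel invasion chamber: SNU182 cells in the inner chamber received TGF-β1 with or without the mixture for 48 h. Cells on the lower surface stained, imaged at 200×, and counted. Mean±SD of triplicates.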

[6] = tested on: SNU-182; test: Inhibition of TGFbeta1-induced epithelial-mesenchymal transition in human SNU182 cells assessed as reduction in MMP9 mRNA expression at 40 uM preincubated for 2 hrs followed by TGFbeta1 addition measured after 48 hrs by qRT-PCR method; assay type: functional, cell-based
How it was run: (§3)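 SNU182 cells pretreated 2 h with single agents (12.5 or 40 µM) or the mixture (20 or 40 µM), then TGF-β 5 ng/ml for 48 h. MMP-2 and MMP-9 mRNA measured by RT-PCR with densitometry and by qRT-PCR, fold change by the 2^-ΔΔCt method. Mean±SD of triplicates.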

[7] = tested on: SNU-182; test: Inhibition of TGFbeta1-induced epithelial-mesenchymal transition in human SNU182 cells assessed as reduction in MMP9 activity measured after 48 hrs in presence of (E)-1-(9-Ethyl-9H-carbazol-3-yl)-5-(4-hydroxy-3-methoxyphenyl)pent-1-en-3-one by gelatin zymography assay; assay type: functional, cell-based
How it was run: (§4)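 Cells serum-starved overnight in 0.2% FBS medium, then left untreated or given TGF-β 5 ng/ml and/or the mixture for 48 h. MMP-2 and MMP-9 activity in conditioned medium determined by gelatin zymography.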

[8] = tested on: SNU-182; test: Inhibition of TGFbeta1-induced epithelial-mesenchymal transition in human SNU182 cells assessed as reduction in MMP2 activity measured after 48 hrs in presence of (E)-1-(9-Ethyl-9H-carbazol-3-yl)-5-(4-hydroxy-3-methoxyphenyl)pent-1-en-3-one by gelatin zymography assay; assay type: functional, cell-based; how it was run: as §4
[9] = molecular target: T1, NF-kappa-B inhibitor alpha (Homo sapiens) (UniProt P25963); test: Inhibition of TGFbeta1-induced IkB-alpha phosphorylation in human SNU182 cells at 20 to 40 uM preincubated for 2 hrs followed by TGFbeta1 addition measured after 120 mins in presence of (E)-1-(9-Ethyl-9H-carbazol-3-yl)-5-(4-hydroxy-3-methoxyphenyl)pent-1-en-3-one by Western blot method; assay type: cell-based
T1 sequence (whole entry): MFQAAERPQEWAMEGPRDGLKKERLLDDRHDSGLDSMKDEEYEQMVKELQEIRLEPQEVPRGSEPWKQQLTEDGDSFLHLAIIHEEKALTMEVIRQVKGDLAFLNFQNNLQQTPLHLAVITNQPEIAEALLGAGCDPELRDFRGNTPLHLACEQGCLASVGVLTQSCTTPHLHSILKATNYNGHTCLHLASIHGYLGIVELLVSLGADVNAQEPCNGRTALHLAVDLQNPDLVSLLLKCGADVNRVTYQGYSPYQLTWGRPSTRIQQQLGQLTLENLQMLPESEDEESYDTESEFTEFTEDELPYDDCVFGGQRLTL
How it was run: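 SNU182 cells pretreated with the mixture (20 and 40 µM) for 2 h, then exposed to TGF-β1 for 120 min. IκB protein assessed by Western blot, with GAPDH loading control.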

[10] = species: Homo sapiens; test: Inhibition of TGFbeta1-induced NF-kB binding activity in human SNU182 cells at 20 to 40 uM measured after 48 hrs in presence of (E)-1-(9-Ethyl-9H-carbazol-3-yl)-5-(4-hydroxy-3-methoxyphenyl)pent-1-en-3-one by luciferase reporter gene assay; assay type: cell-based
How it was run: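 Cells transfected with pGL4.32-NF-κB-RE-Luc or empty pGL4.32, then treated with the mixture and/or TGF-β1. Luciferase reporter activity read. Mean±SD of triplicates.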

[11] = tested on: SNU-182; test: Growth inhibition of human SNU182 cells at <12.5 uM after 48 hrs by CCK8 assay; assay type: functional, cell-based
[12] = tested on: SNU-182; test: Inhibition of TGFbeta1-induced epithelial-mesenchymal transition in human SNU182 cells assessed as reduction in upregulation of Snail expression at 12.5 uM preincubated for 2 hrs followed by TGFbeta1 addition measured after 48 hrs by Western blot method; assay type: functional, cell-based; how it was run: as §1
[13] = tested on: SNU-182; test: Inhibition of TGFbeta1-induced epithelial-mesenchymal transition in human SNU182 cells assessed as reduction in downregulation of E-cadherin expression preincubated for 2 hrs followed by TGFbeta1 addition measured after 48 hrs in presence of zingerone by Western blot method; assay type: functional, cell-based; how it was run: as §1
[14] = tested on: SNU-182; test: Inhibition of TGFbeta1-induced epithelial-mesenchymal transition in human SNU182 cells assessed as reduction in mesenchymal phenotype preincubated for 2 hrs followed by TGFbeta1 addition measured after 48 hrs in presence of zingerone; assay type: functional, cell-based
How it was run: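 Cells preincubated 2 h in serum-free medium with the mixture (20 and 40 µM), then treated with TGF-β1 5 ng/ml for 48 h. Morphology (spindle-like, elongated shape, scattering) assessed by microscopy.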

[15] = tested on: SNU-182; test: Inhibition of TGFbeta1-induced migration in human SNU182 cells at 40 uM measured after 48 hrs in presence of zingerone by wound healing assay; assay type: functional, cell-based
How it was run: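 Wound healing: SNU182 monolayers at about 90% confluence scratched with a pipette tip and washed. Medium with TGF-β1, with or without 40 µM mixture, then added. Wound imaged at 0 and 48 h; relative motility from cell surface area. Mean±SD of triplicates.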

[16] = tested on: SNU-182; test: Inhibition of TGFbeta1-induced invasion in human SNU182 cells at 40 uM measured after 48 hrs in presence of zingerone by microscopic method; assay type: functional, cell-based; how it was run: as §2
[17] = tested on: SNU-182; test: Inhibition of TGFbeta1-induced epithelial-mesenchymal transition in human SNU182 cells assessed as reduction in MMP9 mRNA expression preincubated for 2 hrs followed by TGFbeta1 addition measured after 48 hrs in presence of zingerone by qRT-PCR method; assay type: functional, cell-based; how it was run: as §3
[18] = tested on: SNU-182; test: Inhibition of TGFbeta1-induced epithelial-mesenchymal transition in human SNU182 cells assessed as reduction in MMP2 activity measured after 48 hrs in presence of zingerone by gelatin zymography assay; assay type: functional, cell-based; how it was run: as §4

COc1cc(CCC(C)=O)ccc1O
inactive: growth inhibition (GI) [1] | inhibition [2] | inhibition [3] | inhibition [6]
active: inhibition [4] Dose-dependent effect | inhibition [5] | inhibition [7] | inhibition [8] | inhibition [9] | inhibition [10]

CCn1c2ccccc2c2cc(/C=C/C(=O)CCc3ccc(O)c(OC)c3)ccc21
inactive: growth inhibition (GI) [11] | inhibition [12]
active: inhibition [13] Dose-dependent effect | inhibition [14] Dose-dependent effect | inhibition [15] | inhibition [16] | inhibition [17] Dose-dependent effect | inhibition [18]
